Type in all cases: cell-based
The nature of series [1]: (§1) Inhibition of NF-kappaB expressed in human HepG2 cells assessed as inhibition of TNFalpha-induced luciferase activity preincubated for 1 hr followed by TNFalpha challenge measured after 1 hr by reporter gene assay. The procedure, abridged: (§2)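 HepG2 cells transfected with an NF-κB-luciferase reporter were pretreated with compound at 0.1, 1 and 10 µM, then stimulated with TNF-α at 10 ng/mL. Sulfasalazine at 10 µM served as positive control. Luciferase activity was read. Data are mean ± SD (n = 3), with Dunnett's multiple comparison test, and IC50 was derived from the dose–response.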
(In general: Reporter assays use an easily measured gene product as a stand-in for the process of interest.)

In series [2] the target is T1, Peroxisome proliferator-activated receptor (Homo sapiens, UniProt P37231+Q07869+Q03181).
T1 sequence (P37231 whole entry): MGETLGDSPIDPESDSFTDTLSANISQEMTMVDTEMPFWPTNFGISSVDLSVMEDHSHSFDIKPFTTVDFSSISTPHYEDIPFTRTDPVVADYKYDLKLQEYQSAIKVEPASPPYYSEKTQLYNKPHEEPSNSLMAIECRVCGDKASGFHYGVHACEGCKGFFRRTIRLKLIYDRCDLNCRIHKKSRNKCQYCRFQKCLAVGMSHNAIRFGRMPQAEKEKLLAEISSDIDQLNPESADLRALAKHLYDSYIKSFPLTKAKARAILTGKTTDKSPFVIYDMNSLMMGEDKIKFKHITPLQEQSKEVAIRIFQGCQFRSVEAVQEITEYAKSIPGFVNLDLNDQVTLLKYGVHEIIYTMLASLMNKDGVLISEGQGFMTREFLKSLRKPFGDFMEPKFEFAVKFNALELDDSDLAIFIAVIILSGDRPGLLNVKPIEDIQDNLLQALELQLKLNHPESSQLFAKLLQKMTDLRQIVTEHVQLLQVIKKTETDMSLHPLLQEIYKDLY
T1 sequence (Q07869 whole entry): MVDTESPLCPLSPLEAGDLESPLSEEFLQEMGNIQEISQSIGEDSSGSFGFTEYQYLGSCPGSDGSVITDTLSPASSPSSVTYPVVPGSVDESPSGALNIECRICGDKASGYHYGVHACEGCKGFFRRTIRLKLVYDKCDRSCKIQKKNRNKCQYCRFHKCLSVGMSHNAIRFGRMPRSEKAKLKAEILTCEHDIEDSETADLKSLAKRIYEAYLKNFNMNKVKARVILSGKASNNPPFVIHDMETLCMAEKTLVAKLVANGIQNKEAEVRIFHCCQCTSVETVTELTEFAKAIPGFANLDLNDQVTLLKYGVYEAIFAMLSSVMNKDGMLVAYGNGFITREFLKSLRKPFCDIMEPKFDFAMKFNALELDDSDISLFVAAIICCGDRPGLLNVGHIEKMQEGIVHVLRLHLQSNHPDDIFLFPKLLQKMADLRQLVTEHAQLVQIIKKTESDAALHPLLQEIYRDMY
T1 sequence (Q03181 whole entry): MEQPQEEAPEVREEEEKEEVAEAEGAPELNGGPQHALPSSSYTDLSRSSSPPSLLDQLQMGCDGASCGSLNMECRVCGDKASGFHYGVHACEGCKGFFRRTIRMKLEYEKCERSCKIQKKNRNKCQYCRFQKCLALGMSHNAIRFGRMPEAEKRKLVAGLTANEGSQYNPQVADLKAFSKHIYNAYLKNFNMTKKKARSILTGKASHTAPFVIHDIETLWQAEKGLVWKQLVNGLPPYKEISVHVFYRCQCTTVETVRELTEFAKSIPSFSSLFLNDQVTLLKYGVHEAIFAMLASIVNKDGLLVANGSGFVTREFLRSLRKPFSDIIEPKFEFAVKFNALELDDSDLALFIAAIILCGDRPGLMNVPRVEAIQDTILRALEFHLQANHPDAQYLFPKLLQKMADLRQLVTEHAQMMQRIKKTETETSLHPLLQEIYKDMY
Briefly: (§3) Transactivation of PPAR transfected in human HepG2 cells after 20 hrs by luciferase reporter gene assay.

Series [3] deals with Peroxisome proliferator-activated receptor (Homo sapiens) (UniProt P37231+Q07869+Q03181). Described as §3.
The target in series [4] is T2, Peroxisome proliferator-activated receptor delta (Homo sapiens) (UniProt Q03181).
T2 sequence (whole entry): T1 sequence (Q03181 whole entry)
Briefly: (§4) Transactivation of GAL4-fused PPARbeta (delta) ligand binding domain transfected in human HepG2 cells after 20 hrs by luciferase reporter gene assay. In outline:
(§5)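 For PPARβ(δ), luciferase transactivation was measured in HepG2 cells against a vehicle group, with L-165041 (1 µM) as positive control. EC50 came from the dose–response, given as mean ± SD (n = 3), with a cutoff of EC50 > 50 µM for inactivity.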

Series [5] addresses T3, Peroxisome proliferator-activated receptor delta (Homo sapiens, UniProt Q03181).
T3 sequence (Q03181 whole entry): T1 sequence (Q03181 whole entry)
The series is described as §4. In outline: as §5

In series [6] the target is T4, Peroxisome proliferator-activated receptor alpha (Homo sapiens) (UniProt Q07869).
T4 sequence (whole entry): T1 sequence (Q07869 whole entry)
Nature of the series: Transactivation of GAL4-fused PPARalpha ligand binding domain transfected in human HepG2 cells at 10 uM after 20 hrs by luciferase reporter gene assay relative to control. In outline:
(§6)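 PPARα transactivation was measured by luciferase reporter in HepG2 cells. Activity was compared with a vehicle group, and ciprofibrate (1 µM) was the positive control.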

For series [7], the target named is T5, Peroxisome proliferator-activated receptor gamma (Homo sapiens) (UniProt P37231).
T5 sequence (whole entry): T1 sequence (P37231 whole entry)
Briefly: Transactivation of GAL4-fused PPARgamma ligand binding domain transfected in human HepG2 cells assessed as upregulation of gene expression at 10 uM by luciferase reporter gene assay relative to control. In outline:
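In HepG2 cells, PPARγ luciferase transactivation was expressed as fold over the vehicle group. Troglitazone (1 µM) was the positive control, and significance was set against vehicle at p < 0.01.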

Series [8] concerns HepG2. Briefly: Cytotoxicity against human HepG2 cells assessed as cell viability at 10 uM after 24 hrs by MTS assay. Conditions: hepg2, 24 h. (In general: Tetrazolium assays rely on reduction of a dye to a coloured formazan, in cell work by metabolically active cells.)
Series [9] deals with T6, Peroxisome proliferator-activated receptor gamma (Homo sapiens, UniProt P37231).
T6 sequence (P37231 whole entry): T1 sequence (P37231 whole entry)
Briefly: Transactivation of GAL4-fused PPARgamma ligand binding domain transfected in human HepG2 cells after 20 hrs by luciferase reporter gene assay.

The target of series [10] is T7, Peroxisome proliferator-activated receptor alpha (Homo sapiens, UniProt Q07869).
T7 sequence (Q07869 whole entry): T1 sequence (Q07869 whole entry)
Briefly: Transactivation of GAL4-fused PPARalpha ligand binding domain transfected in human HepG2 cells after 20 hrs by luciferase reporter gene assay. The procedure, abridged:
as §6

In series [11] the test system is HepG2. The description is as §1. In outline: as §2

pEC50, pIC50: −log10 of the molar value.

8 compounds from ChEMBL document CHEMBL2157928, “Diarylheptanoid glycosides from Tacca plantaginea and their effects on NF-κB activation and PPAR transcriptional activity” (Bioorg Med Chem Lett, 2012) can be followed below.

As to `O=C(O)c1cc(/N=N/c2ccc(S(=O)(=O)Nc3ccccn3)cc2)ccc1O` [SULFASALAZINE], the pIC50 (as a rule, the negative decadic logarithm of the IC50, by convention in mol/L) in series [1] was 6.05.
`OC[C@H]1O[C@@H](Oc2ccc(CCCC[C@H](O)CCc3ccc(O[C@@H]4O[C@H](CO)[C@@H](O)[C@H](O)[C@H]4O)c(O)c3)cc2O)[C@H](O)[C@@H](O)[C@@H]1O` [PLANTAGINEOSIDE B]: the EC50 (commonly the concentration that produces a half-maximal response) in series [2] came out at 10.4 µM. In addition, the values for the Activity result (in [3]; in [4]; in the series with HepG2 [8]) were “Dose-dependent effect”, “Dose-dependent effect” and “Non-toxic”, respectively. Moreover, the results for the pEC50 in series [5], in series [9] and in [10] were 4.88, 4.48 and < 4.30, respectively. Also, the fold change (FC) stood at 1.3 in series [6] and 1.5 in series [7]. Also, the pIC50 in [1] was < 5.00.
With `O=C(CCCCc1ccc(O[C@@H]2O[C@H](CO)[C@@H](O)[C@H](O)[C@H]2O)c(O)c1)CCc1ccc(O[C@@H]2O[C@H](CO)[C@@H](O)[C@H](O)[C@H]2O)c(O)c1` [PLANTAGINEOSIDE A], the EC50 in [2] amounted to 7 µM. For the same compound, the Activity entry in [3] was “Dose-dependent effect”; in series [4], “Dose-dependent effect”; in the series on HepG2 [8], “Non-toxic”. The pEC50 (commonly −log10 of the EC50, conventionally taken in molar units) is 4.96 in series [5], < 4.30 in series [9] and 4.33 in [10]. The compound further returned a fold change (FC) in [6] of 1.4. Further, the pIC50 in [1] was < 5.00.
`OC[C@H]1O[C@@H](O[C@H](CCc2ccc(O)c(O)c2)C[C@H](O)CCc2ccc(O)c(O)c2)[C@H](O)[C@@H](O)[C@@H]1O` displayed a concentration giving a half-maximal response (EC50) in series [2] of 9.9 µM. The Activity result in [3] is “Dose-dependent effect”; in series [4] it was “Dose-dependent effect”; in the series with HepG2 [8] it was “Non-toxic”. For the same compound, the pEC50 in series [5] was 4.64; in series [9] it was < 4.30; in series [10] it was < 4.30. Also, the fold change (FC) in [6] came to 1.3. The inhibition result with HepG2 [11] was “Dose-dependent effect”. For the same compound, the pIC50 in [1] is 5.03.
In turn, `OC[C@H]1O[C@@H](O[C@H](CCc2ccc(O)cc2)C[C@H](O)CCc2ccc(O)cc2)[C@H](O)[C@@H](O)[C@@H]1O` displayed an EC50 in series [2] of 1.2 µM. Besides, the Activity entry in series [3] is “Dose-dependent effect”; in [4], “Dose-dependent effect”; in the series on HepG2 [8], “Non-toxic”. Moreover, the pEC50 in series [5] is 4.53; in [9], < 4.30; in series [10] it was < 4.30. The inhibition entry in the series with HepG2 [11] is “Dose-dependent effect”. Also, the pIC50 in series [1] was 5.21.
As to `OC[C@H]1O[C@@H](O[C@H](CCc2ccc(O)c(O)c2)C[C@H](O)CCc2ccc(O)cc2)[C@H](O)[C@@H](O)[C@@H]1O`, in series [2], the EC50 was found to be 0.3 µM. For the same compound, the values for the Activity result (in series [3]; in series [4]; with HepG2 [8]) were “Dose-dependent effect”, “Dose-dependent effect” and “Non-toxic”, respectively. Further, the pEC50 in [5] was 4.81; in series [9] it was < 4.30; in [10] it was 4.37. Further, in series [6], the fold change (FC) came to 1.4. Besides, the inhibition entry in the series on HepG2 [11] was “Dose-dependent effect”. For the same compound, in series [1], the pIC50 was 6.05.
`CCCc1c(OCCCOc2ccc(OCC(=O)O)cc2)ccc(C(C)=O)c1O` gave a pEC50 in series [5] of 6.19.
Turning to `OC[C@H]1O[C@@H](O[C@@H]2C[C@H](CCc3ccc(O)c(O)c3)O[C@H](c3ccc(O)c(O)c3)C2)[C@H](O)[C@@H](O)[C@@H]1O` [PLANTAGINEOSIDE C], the EC50 in [2] was found to be 5.2 µM. The figures for the Activity entry (in [3]; in series [4]; in the series on HepG2 [8]) were “Dose-dependent effect”, “Dose-dependent effect” and “Non-toxic”, respectively. Moreover, the values for the pEC50 in series [5], in series [9] and in series [10] were 4.52, < 4.30 and < 4.30, respectively. For the same compound, in the series on HepG2 [11], the inhibition result was “Dose-dependent effect”. For the same compound, the pIC50 in series [1] is 5.10.
